High-throughput results (PubChem)
This is a sample that favours compounds with a hit; in the whole collection about 3.5% have one here.
PglD inh: blocks C. jejuni PglD acetyltransferase activity; purified PglD enzyme, DTNB colorimetric CoA detection; inhibition, % at 12.5 µM; AID 602405; 0.098% of 360,000 active; in the data active = inhibition above about 16%, passing the limit was not always enough; inconclusive = no clear call, values can overlap the other calls
Ecoli rRNA inh: selective bacterial rRNA inhibition in E. coli. AID 720706. GFP signal change (wild-type ribosome), % (test concentration not listed). E. coli WT GFP vs humanized-ribosome RFP mutants, fluorescence, 24 h; active compounds read low; DMSO median 0, no signal -100. 1.6% of 350,000 active;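 active = significant combined selectivity score with lowered wild-type GFP, culture density cut under 30%, mutant RFP and density less affected; inactive = any of these conditions unmet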
HIV Env fusion: HIV envelope-mediated fusion inhibition. 1.1% of 360,000 active. AID 651610. HeLa-JRFL Env/CEM21 cell fusion, luciferase. inhibition, % at 12.3 µM;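 active = mean replicate inhibition score of at least 50 and every replicate individually at or above 50; inconclusive = only one of the two criteria met; inactive = mean below 50 and not all replicates reaching 50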
DENV2 CPE rescue: DENV2-induced cell death inhibition; DENV2-infected cells, cytopathic effect rescue, plate reader; CPE inhibition, % at 9.99 µM; 1.7% of 350,000 active; AID 651640; in the data active = CPE inhibition above about 20%, passing the limit was not always enough; inconclusive = no clear call, values can overlap the other calls; tested in BHK-21 cells
PGC1a acetyl inh: PGC1a acetylation modulation, inhibitor mode; AID 651687; U2OS PGC1a acetylation, AlphaScreen anti-acetyl-lysine; with virally co-expressed GCN5 acetyltransferase; inhibition, % at 15.6 µM; 0.17% of 350,000 active;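 active = every replicate shows inhibition of at least 40%; inconclusive = mean inhibition at least 40% but some replicate below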
FN deposition inh: fibronectin deposition inhibition | inhibition, % at 12.6 µM | 0.086% of 350,000 active | AH1F fibroblasts, Alexa488-fibronectin deposition fluorescence, overnight;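 active = mean inhibition across replicates of 30% or more, regardless of how many single replicates reach that level; inconclusive = mean under 30% yet at least half of replicates reach 30%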
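Assay system: AH1F fibroblast monolayer, labelled fibronectin deposition. Amount: 10000 cells per well. Also added: labelled fibronectin 24 nM. Compound: single-point pinned compound. Incubation: cell attachment 1 h, compound and FN exposure overnight. Detection: fluorescence after three HBSS washes, excitation 485 nm, emission 525 nm. Read-out: inhibition of fibronectin deposition signal.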
A number is an active result; - = inactive; ? = inconclusive; . = not tested or not shown; ! = not confirmed by another sample.

SMILES	PglD inh	Ecoli rRNA inh	HIV Env fusion	DENV2 CPE rescue	PGC1a acetyl inh	FN deposition inh
CN(C)CC#Cc1ccc([C@H]2[C@@H](CO)N3C(=O)CN(C(=O)Cc4cccnc4)C[C@H]23)cc1	.	-	.	-	-	.
Cc1ccc(-n2c(Cc3cccc4ccccc34)n[nH]c2=S)c(C)c1	.	-45.2	-	-	-	-
Cc1cc(C)n(-c2ccc(NC(=O)C3CCCCN3C(=O)c3occc3C)cc2)n1 (stereo not given)	-	-	-	-	.	-
Cc1cccc(N2C(=O)N3[C@H](c4ccc(Cl)cc4)[C@@H]4C(=O)N(C5CCCCC5)C(=O)[C@@H]4[C@]3(Cc3ccc(Cl)cc3)C2=O)c1	-	.	.	.	-	.
N#C[C@H]1[C@@H](c2ccc(-c3cccc(F)c3)cc2)[C@@H](CO)N1C(=O)c1cccnc1	-	-	-	.	-	-
CCN1/C(=C/c2ccc3cccc(C)c3[n+]2CC)Sc2ccccc21	-	.	59	.	-	-
O=C(NC(=O)c1ccccc1F)OCc1ccc(Cl)cc1Cl	.	-40	-	-	.	-
CN1CCN(C(=O)C[C@@H]2CC[C@H]3[C@@H](COC[C@@H](O)CN3C(=O)Nc3ccc(Cl)cc3)O2)CC1	-	-	.	-	-	-
COc1ccccc1-c1noc2c1C(=O)N(Cc1cn(Cc3ccccc3)nn1)CC2	-	-	-	56	-	-
CCCCc1c(O)nc(SCC(=O)c2ccccc2)n(-c2ccccc2OC)c1=O	-	-	-	-	-	-
Cc1ccc(NC2C(=O)NC(=O)NC2=O)cc1	-	.	-	36	-	-
CCS(=O)(=O)N1CC2(C1)[C@@H](c1ccccc1)[C@H](CO)N2Cc1ccccn1	.	-	.	21.7	-	-
COc1ccc(S(=O)(=O)N(C)C[C@H]2Oc3c(NC(=O)NC4CCCCC4)cccc3C(=O)N([C@H](C)CO)C[C@@H]2C)cc1	-	-	-	70!	-	-
COc1ccc(OC)c(CNS(=O)(=O)c2cc(-c3cc(C)no3)ccc2OC)c1	-	-	-	-	51	-
Cc1noc(C)c1NC(=O)Nc1ccc2c(c1)C(=O)N([C@H](C)CO)C[C@H](C)[C@@H](CN(C)Cc1ccccc1)O2	-	-	-	22.8	.	.
C[C@@H]1CN([C@H](C)CO)C(=O)c2cc(C#CC3CC3)cnc2O[C@H]1CN(C)C(=O)Nc1ccccc1	-	-	-	31	-	.
CO[C@H]1CN(C)C(=O)c2ccc(NC(=O)Nc3cccc(F)c3)cc2OC[C@@H](C)NC[C@@H]1C	.	-	-	.	-	-
CC1(C(=O)NS(=O)(=O)c2ccccc2)CCN1C(=O)Cc1ccccc1 (stereo not given)	-	-	.	-	-	-
CCCNC(=O)C[C@@H]1CC[C@@H]2[C@H](COc3ccc(NC(=O)c4cccc(OC)c4)cc3C(=O)N2C)O1	-	-	-	?	-	-
O=C(C[C@@H]1C[C@@H]2c3cc(NC(=O)c4ccc5c(c4)OCO5)ccc3O[C@@H]2[C@@H](CO)O1)NC1CCCC1	-	-	-	34	-	-
N/C(=N\OC(=O)c1ccc(Cl)cc1[N+](=O)[O-])c1cccnc1	.	-22	-	-	.	-
Cc1cc(C)cc(NC(=O)COC(=O)CCC2CCCC2)c1	-	-	-	-	.	-
C[C@H](CO)N1C[C@H](C)[C@@H](CN(C)S(=O)(=O)c2ccc(Cl)cc2)Oc2ccc(NC(=O)Nc3cccc4ccccc34)cc2CC1=O	-	-	-	42	-	-
O=C(NCC[C@H]1CC[C@H](NC(=O)c2cnccn2)[C@H](CO)O1)Nc1ccc(F)cc1	-	-	-	-	-	-
C[C@@H]1CCCCO[C@H](CN(C)C(=O)Nc2ccccc2)[C@H](C)CN([C@H](C)CO)C(=O)c2cc(NC(=O)Nc3ccc(C(F)(F)F)cc3)ccc2O1	.	-	.	.	.	.
SMILES	PglD inh	Ecoli rRNA inh	HIV Env fusion	DENV2 CPE rescue	PGC1a acetyl inh	FN deposition inh
COc1cc(C(=O)NC(=S)Nc2ccc3c(c2)OCO3)cc(OC)c1OC	-	-	-	?	-	-
CO[C@H]1CN(C)C(=O)c2cc(NC(C)=O)ccc2OC[C@H](C)N(C(=O)CN(C)C)C[C@H]1C	.	-	.	44	-	-
CC(C)NC(=O)Nc1ccc2c(c1)C(=O)N([C@H](C)CO)C[C@@H](C)[C@@H](CN(C)C(=O)Nc1ccc3c(c1)OCO3)O2	-	-	-	24.9	-	.
CO[C@@H]1CN(C)C(=O)c2cc(NC(=O)c3ccc4c(c3)OCO4)ccc2OC[C@@H](C)N(CCC(F)(F)F)C[C@@H]1C	-	-	.	36	-	-
O=c1[nH]c2nc(Cl)nc(Cl)c2[nH]1	-	-	.	-	73.8	-
O=C(Nc1ccc(Cl)cc1)N1[C@@H]2CNC[C@H]1C2c1ccc(/C=C/c2ccccc2)cc1 (stereo not given in full)	.	-	.	-	-	-
O=C(N/N=C/c1c[nH]c2ccccc12)c1cccs1	-	-	-	46	-	-
C[C@H](CO)N1C[C@H](C)[C@H](CN(C)C(=O)Nc2ccc3c(c2)OCO3)Oc2ccc(NC(=O)Nc3ccc(C(F)(F)F)cc3)cc2C1=O	-	-	.	-	-	.
O=C(Nc1cccc(O)c1)c1cccc(C(=O)Nc2cccc(O)c2)c1	-	-	-	-	-	-
S=c1[nH]nc(C(c2ccccc2)C2CCCCC2)o1 (stereo not given)	.	-27.0	-	-	-	-
C[C@H](CO)N1C[C@H](C)[C@H](CN(C)Cc2ccc(C(F)(F)F)cc2)Oc2ccc(NC(=O)Nc3ccc(C(F)(F)F)cc3)cc2CC1=O	-	-	-	63	-	.
CCO/N=C1\C(=O)N(c2ccccc2)c2ccccc21	.	-	-	-	-	-
O=C(CC1C(=O)NCCN1Cc1cccc(F)c1)NC1CCCCC1 (stereo not given)	-	.	91	-	.	-
O=C(Nc1cccc(S(=O)(=O)N2CCOCC2)c1)[C@@H]1CCCN1S(=O)(=O)c1ccc(Cl)cc1	.	.	62	.	.	-
COCCCNc1ccn2nc(-c3ccc(Cl)cc3)cc2n1	-	-	-	30	.	-
COC(=O)C[C@@H]1C[C@@H]2c3cc(NC(=O)CN(C)C)ccc3O[C@@H]2[C@@H](CO)O1	-	-	-	-	-	.
C[C@@H]1CN([C@H](C)CO)C(=O)Cc2cc(NS(=O)(=O)c3ccccc3)ccc2O[C@@H]1CN(C)S(=O)(=O)c1ccc(Cl)cc1	-	-	-	-	-	.
Cc1ccc(S(=O)(=O)NC(=O)C2(C)CCN2C(=O)Cc2ccc(-c3ccccc3)cc2)cc1 (stereo not given)	-	-33.6	-	-	-	-
CCCNC(=O)Nc1ccc2c(c1)OC[C@@H](C)N(C(=O)c1ccccc1F)C[C@@H](C)[C@H](OC)CN(C)C2=O	-	-	.	-	-	-
CO[C@@H]1CN(C)C(=O)c2ccc(NS(C)(=O)=O)cc2OC[C@H](C)N(C(=O)C2CCCC2)C[C@@H]1C	-	-	.	-	.	-
C[C@@H]1CN([C@H](C)CO)C(=O)Cc2cc(NC(=O)C3CC3)ccc2O[C@H]1CN(C)C(=O)Nc1ccccc1	-	-	.	105	-	.
O=C(NCc1ccc(Cl)cc1)C(=O)NCC(c1cccnc1)N1CCN(c2ccc(F)cc2)CC1 (stereo not given)	.	-	62	-	.	-
COc1ccc(NC(=O)Nc2cccc3c2O[C@@H](CN(C)S(=O)(=O)c2ccc(OC)cc2)[C@@H](C)CN([C@H](C)CO)C3=O)cc1	-	-	-	-	-	.
C[C@@H]1CCCCO[C@@H](CN(C)C(=O)Nc2ccc(F)cc2)[C@H](C)CN([C@@H](C)CO)C(=O)c2cc(N(C)C)ccc2O1	.	-	-	.	-	.
